# Measurements published in PubChem BioAssay.
# Unmarked numbers belong to inactive results. Records with an inconclusive call do not appear. Active and inactive are the calls of the source.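 Rule for the calls, unless noted: active = RAM network inhibition above 8.4% in each of two replicates, 3 SD over the compound average; inconclusive = above 8.4% inhibition in only one replicate; inactive = 8.4% inhibition or less in each replicate.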
# What was measured:
# [1] = S. cerevisiae growth inhibition in permissive medium (OD615), pilot counter-assay for S. cerevisiae lifespan shortening project, permissive growth control (AID 705;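 active = growth inhibition above 25% in both replicates, a cutoff set 3 SD above the mean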); conditions: OD615, 24 h, at 10 µM, stronger effect = higher value
# How it was run: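 System: S. cerevisiae with engineered DeaD lifespan system. Medium: SC raffinose/galactose permissive medium. Doses: single compound dose of 10 µM, 0.25% DMSO final. Schedule: 24 h exposure, 30 °C. Measured by: OD615 turbidity read. Read-out: growth inhibition.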
# [2] = S. cerevisiae growth inhibition in restrictive medium, OD615, pilot screen, restrictive growth control, yeast lifespan reduction project (AID 706;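 active = growth inhibition above a set limit, 3 SD over mean compound inhibition, in both replicates, cut at about 43% in these data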;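 note: modified DeaD lifespan yeast strain shifted to restrictive glucose medium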); conditions: OD615, 48 h, at 10 µM, stronger effect = higher value
# How it was run: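 Assay system – genetically modified Saccharomyces cerevisiae, DeaD replicative lifespan assay strain · Medium – CSMM-D glucose medium · Doses – 10 µM compound, 0.25% DMSO · Times – 4 h pre-incubation, 48 h exposure at 30 °C · Signal – optical density at 615 nm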
# [3] = doxorubicin toxicity protection in MRP-1 cells – H69AR cells, CellTiter-Glo, duplicate, MRP-1 activator project, pilot screen (AID 807;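 active = viability increase at or above a cutoff of the median across tested compounds plus 3 SD, cut at about 8.5% in these data, passing the limit was not always enough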;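 note: compound pretreatment 18-22 h then 72 h combined with doxorubicin; 0% = doxorubicin alone and 100% = vehicle without doxorubicin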); conditions: H69AR viability with doxorubicin, CellTiter-Glo luminescence; at 10 µM; stronger effect = higher value
# [4] = viability of HCT116 without oncogenic beta-catenin – human colon tumor cells, pilot screen (AID 823;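 active = cell viability at or below a set limit in both duplicate runs, the limit being the all-compound median minus 4 SD, cut at about 23% in these data, passing the limit was not always enough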;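 note: 0% = wells killed by 20 µM Hyamine and 100% = untreated DMSO cell wells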); conditions: HCT116 beta-catenin knockout viability, CellTiter-Glo, 60 h; at 10 µM; stronger effect = lower value
# [5] = viability of PTEN-null HCT116 cells – cell-based, HCT116 clonal line, CellTiter-Glo, pilot screen (AID 824;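 active = viability at or below 27.92% in each of two runs, the all-compound median minus 4 SD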;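 note: 0% = 20 µM Hyamine control and 100% = vehicle cell control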); conditions: HCT116 PTEN-deleted viability, 60 h, at 10 µM, stronger effect = lower value
# [6] = RAM pathway blockade in budding yeast – dse1pr::URA3 reporter, 5-FOA selection, pilot screen (AID 869;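 active = inhibition over a set limit, the all-compound mean plus 3 SD, in both replicate runs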;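 note: 0% = DMSO wells with no growth and 100% = 10 µM 1-NA-PP1 with full growth; RAM network block rescues cells from 5-FOA so hits raise OD615 growth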); conditions: S. cerevisiae dse1pr::URA3 5-FOA growth, OD615, 2 d; at 10 µM; stronger effect = higher value; strain carries analog-sensitive mutant Cbk1 kinase
# [7] = RAM signaling pathway blockade in yeast – S. cerevisiae, Pdr1DBD-CYC8 efflux-inhibited sensitized strain, primary screen (AID 1298);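 note: 0% = DMSO untreated cells without growth and 100% = 10 µM 1-NA-PP1 full growth; higher means more yeast growth rescued from 5-FOA killing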; conditions: S. cerevisiae cbk1-as DSE1-URA3 strain, 5-FOA growth OD615, 2 d; at 50 µM; stronger effect = higher value
SMILES,growth inhibition [1] [%],growth inhibition [2] [%],viability increase [3] [%],viability [4],viability [5],inhibition [6] [%],RAM network inhibition [7] [%]
CC(OC(=O)c1cc[n+]([O-])cc1)C(=O)Nc1ccc(Cl)cn1 (configuration not stated),0.77,0.53,-1.44,102%,98.3%,1.23,1.61
CCc1cccc(NC(=O)CCS(=O)(=O)c2cccc3nonc23)c1,0.64,-9.32,-1.95,93.8%,95.3%,0.47,2.79
Cc1nnc(NC(=O)C(C)Sc2nncn2C)s1 (configuration not stated),-15.9,-22.2,3.71,107%,94.8%,1.18,1.06
CCOc1ccc(S(=O)(=O)n2ccnc2)c2ccccc12,-2.9,0.2,-1.1,101%,106%,0.31,2.78
CCOc1cccc(NC(=O)Cc2cccs2)c1,-8.74,-0.895,-1.86,94.1%,84.6%,1.06,4.72
COc1ccc(OCCOC(=O)Nc2ccccc2)cc1,-13.2,-6.21,1.53,93.4%,94.1%,1.64,5.48
O=C(c1cnn2c(C(F)(F)F)cc(-c3ccccc3)nc12)N1CCOCC1,-14.6,-10,-2.81,103%,99.8%,0.505,-1.1
O=C1Nc2ccccc2C(O)(C(=O)NC2CC2)N1c1ccc(Cl)c(Cl)c1 (configuration not stated),-1.51,-1.06,-4.14,92.5%,95%,1.22,3.99
COc1ccc(Nc2oc(-c3ccccc3Cl)nc2C#N)cc1,9.48,0.98,-8,6.01% (active),8.29% (active),1.94,7.73
CC1Cc2ccccc2N1C(=O)CCn1c(=O)sc2ccccc21 (configuration not stated),-4.26,-16.9,-1.79,93.3%,85.3%,1.17,3.45
Cc1ccc(OCC(=O)NCc2ccccn2)c(Br)c1,2.21,-9.19,-1.45,97.8%,95%,0.22,0.01
COc1ccc(S(=O)(=O)N2CCC(C(N)=O)CC2)cc1,6.47,-3.14,0.89,106%,102%,3.44,4.25
COCCSc1nc2c(c(=O)[nH]c(=O)n2C)n1CCC(C)C,-19.7,-18.9,-1.88,103%,97.3%,1.55,2.8
CCCC(=O)NCCc1nc2ccccc2n1CCC,-7.3,2.73,0.5,102%,101%,2.72,-1.16
COc1ccc(S(=O)(=O)Cc2ccc(C(=O)NC3CC3)o2)cc1,1.37,-4.7,-3.02,75.5%,87.9%,0.85,2.57
COc1ccc2oc(C(=O)CCC(=O)O)c(N)c2c1,-12.2,8.27,-0.43,93.3%,92.5%,1.98,1.31
Cc1ccc(NC(=O)C(C)N2CCOCC2)c(C(=O)c2ccccc2)c1 (configuration not stated),-11.7,-12.7,-1.7,100%,99.5%,1.09,3.04
Cc1ccc(-c2nc(C#N)c(N3CCCCC3)o2)cc1,-4.44,-6.95,-1.61,98%,78.1%,1.51,3.37

SMILES,growth inhibition [1] [%],growth inhibition [2] [%],viability increase [3] [%],viability [4],viability [5],inhibition [6] [%],RAM network inhibition [7] [%]
CCSc1nnc(Cc2cc(=O)[nH]c(=O)[nH]2)n1-c1cccc(C)c1,-8.16,-4.58,-1.79,105%,94.3%,1.77,0.26
CCOC(=O)c1cnc2c(Cl)cc(Cl)cc2c1NCCOCCO,1.23,-11.6,-5.62,81.8%,74.4%,-0.09,2.56
Cc1ccc(C2CC(=O)NC(SCc3ccccc3)=C2C#N)o1 (configuration not stated),-12.6,-9.71,-3.75,85.7%,104%,-0.825,0.58
CC(C)C(NS(=O)(=O)c1ccc2c(c1)oc(=O)n2C)C(=O)N1CCN(Cc2ccccc2)CC1 (configuration not stated),-5.8,-20.3,-3.99,88.9%,92%,2.62,-2.73
O=C(CCCN1C(=O)CSc2ncccc21)N1CCN(Cc2ccccc2)CC1,-1.92,-2.68,-2.06,92.4%,91.7%,2.33,2.55
O=C(CN1CCOc2ccccc21)NCc1ccco1,-11.6,-14.4,-4.51,88.1%,82.9%,0.09,0.05
Cn1c(=O)c2c(nc(SCCNS(=O)(=O)c3ccccc3)n2C)n(C)c1=O,-20.6,-16.3,-3.87,101%,99%,1.46,7.66
CCOc1cc(CN2CCN(c3cccc(C(F)(F)F)c3)CC2)ccc1O,-9.48,-4.3,-5.3,82.7%,82.9%,1.4,0.97
CC(C)N(Cc1nc2ccccc2[nH]1)C(C)C,2.5,4.54,-0.49,94.1%,91.9%,1.25,0.22
CC1Cc2ccccc2N1C(=O)c1cnc2n(c1=O)CCS2 (configuration not stated),-2.36,-4.37,-0.53,94.4%,98.9%,-0.135,2.13
Cc1c(C(=O)OC2CCCC2)[nH]c2c1C(=O)CC(c1ccco1)C2 (configuration not stated),-6.06,-12.3,-5.41,15.4% (active),17.7% (active),1.86,0.11
COC(=O)C(C)Sc1nnc(Cc2cc(=O)[nH]c(=O)[nH]2)n1-c1cc(C)ccc1C (configuration not stated),-5.62,0.885,-1.25,96%,90.3%,1.77,0.62
COc1cccc(-n2c(=O)[nH]cc(C(=O)Nc3ccc4c(c3)OCCO4)c2=O)c1,-8.56,-1.22,-1.26,105%,101%,3.17,5.22
O=C(c1ccc(S(=O)(=O)N2CCCCC2)cc1)N1CCN=C1SCc1cccnc1,-1.57,-2.72,1.27,89.4%,89.3%,1.77,4.85
Cc1ccc(C)c(NC(=O)CS(=O)(=O)c2cn(C)c3ccccc23)c1,-7.22,2.97,-0.69,103%,98.2%,0.025,1.3
COC(=O)c1c(NC(=O)c2nc3ccccc3s2)sc2c1CCN(C(C)=O)C2,7.87,1.73,-6.02,71.7%,68%,4,5.96
Cc1ccc(C(=O)Nc2ccc3c(c2)CCC3)o1,-3.56,-9.54,-2.44,77.5%,69.8%,0.895,-0.68
COc1ccc(Cl)cc1NC(=O)c1cnc2n(c1=O)CCS2,-7.35,3.42,-4.43,94.5%,89.2%,2.78,3.81
